Results gathered from unrelated publications.
Each line is one published result; the experiments were not run side by side.
Cell line: HeLa
Observed: cell growth or viability

Cc1nc2ccc(Cl)cn2c1C(=O)N1CCN(Cc2cn(-c3ccc(Br)cc3)nn2)CC1 — CC50 (resazurin): > 100 µM
CCOP(=O)(OCC)[C@@H]1C[C@@H](n2cc(C(=O)OC)nn2)ON1C (relative stereo) — CC50 (72 h): > 250 µM
CSSc1ccccc1C(=O)O — CC50 (MTT; 48 h): 409 µM
Cc1nc2ccc(Cl)cn2c1C(=O)N1CCN(Cc2cn(-c3ccc(F)c(Cl)c3)nn2)CC1 — CC50 (resazurin): > 100 µM
COC(=O)c1ccnc(C(=O)OC)c1 — CC50: > 1000 µM
CCOP(=O)(OCC)[C@@H]1C[C@@H](n2cc(Cn3cnc4c(N)ncnc43)nn2)ON1C (racemic) — CC50 (72 h): > 250 µM
Cc1nc2ccc(Cl)cn2c1C(=O)N1CCN(Cc2cn(-c3ccccc3Cl)nn2)CC1 — CC50 (resazurin): > 100 µM
O=C(O)c1ccc(O)c2ncccc12 — CC50: > 1000 µM
O=[N+]([O-])c1ccc(-c2nc3cccc(O)c3[nH]2)o1 — CC50 (resazurin; 72 h): 20 µM
CCOP(=O)(OCC)[C@@H]1C[C@@H](n2cc(-c3nccn3C)nn2)ON1C — CC50 (72 h): > 250 µM
Cc1ccn2c(C(=O)N3CCN(Cc4cn(-c5ccc(Br)cc5)nn4)CC3)c(C)nc2c1 — CC50 (resazurin): > 100 µM
COC(=O)[C@@H]1Cc2c([nH]c3ccccc23)[C@@H](c2ccc3c(c2)OCO3)N1 — CC50 (MTT; 48 h): 10 µg/mL
CCOP(=O)(OCC)[C@@H]1C[C@H](n2cc(Cn3cc(C)c(=O)[nH]c3=O)nn2)ON1C (racemic) — CC50 (72 h): > 250 µM
CN1CC[C@H](c2c(O)cc(O)c3c(=O)cc(-c4ccccc4Cl)oc23)[C@H](O)C1 — CC50 (MTT; 72 h): 0.12 µM
Cc1nc2ccc(Cl)cn2c1C(=O)N1CCN(Cc2cn(-c3ccccc3F)nn2)CC1 — CC50 (resazurin): > 100 µM
COCCN1CCN(c2nc(SCCc3ccccc3)c(C#N)c3c2COC(C)(C)C3)CC1 — CC50: < 50 µM
